Hits are enriched below; roughly 0.97% of the tested compounds scored in any of these assays.
B2AR ag – agonists of human beta-2 adrenergic receptor inducing internalization; 340,000 compounds, 0.43% hits; Am2.2-beta2AR cells, FAP receptor internalization, flow cytometry; response, % (no concentration beside the values); AID 504454;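 active means response above a set limit, near 3 SD of response in nonfluorescent compounds, cut at about 42% in these data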
Target sequence (P07550 whole entry, looked up): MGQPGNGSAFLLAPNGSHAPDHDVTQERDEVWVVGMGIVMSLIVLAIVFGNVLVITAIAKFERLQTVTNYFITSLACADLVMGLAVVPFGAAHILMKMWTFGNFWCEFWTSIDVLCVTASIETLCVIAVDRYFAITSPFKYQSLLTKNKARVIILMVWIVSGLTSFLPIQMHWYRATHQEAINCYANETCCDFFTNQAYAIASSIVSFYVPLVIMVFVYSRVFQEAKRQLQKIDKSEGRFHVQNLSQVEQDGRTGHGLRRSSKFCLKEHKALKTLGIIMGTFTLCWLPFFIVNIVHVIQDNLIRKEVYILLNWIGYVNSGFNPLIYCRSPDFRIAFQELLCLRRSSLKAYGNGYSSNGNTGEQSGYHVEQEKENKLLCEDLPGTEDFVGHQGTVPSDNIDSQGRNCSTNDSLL
TNF necrop inh – TNF-alpha cell death inhibition in Jurkat FADD-/- cells | Jurkat FADD-/- TNF necroptosis rescue, ATP luminescence, 24 h; 0 = TNF only, 100 = no-TNF cells | activation (protection from cell death), % at 10 µM | 220,000 compounds, 0.068% hits;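 active means activation, meaning protection from cell death, of at least 50% relative to plate controls; inactive means activation below 50%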;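 further: necroptosis triggered by 40 ng/mL TNF-alpha added together with compound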
Mdm2 ligase inh – Mdm2 E3 ligase (human) inhibition; AID 1230; Q00987; cell-based MDM2 ubiquitination luciferase reporter, 2 h; 0 = plate control, 100 = twice control, blank-subtracted; signal enhancement, % at 5 µM; 210,000 compounds, 0.11% hits;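 active means signal enhancement of 30% or more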;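 further: luminescence tracks abundance of the self-degrading MDM2-luciferase fusion protein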
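Assay system: stable mammalian line carrying autodegrading MDM2–luciferase fusion reporter; Input: 2000 cells in each well; Compound dosing: single-point 5 µM; Schedule: 2 h compound exposure at 37 °C; Signal: SteadyLite luciferase luminescence after 15 min room-temperature reagent incubation; Evaluation: % luminescence enhancement versus blank-corrected plate control mean; Benchmarks: plate controls and plate blanks.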
Dynein transport – dynein cargo transport inhibition | 3617.4 mouse cells, GR-EGFP nuclear translocation imaging; test concentration mostly 20 µM; stimulated with dexamethasone, 1 µM; active compounds read low | z-score, hits read low | 220,000 compounds, 0.47% hits | AID 1381;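 active means plate z-score of nuclear minus cytoplasmic receptor signal below a set negative limit, without overly bright fluorescence or cell loss, cut at about -3.5 in these data, passing the limit was not always enough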;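 further: z-score of nuclear minus cytoplasmic ring GR-EGFP intensity difference per well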
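Buffer or medium: tet-free, stripped-serum medium; reagent: dexamethasone at 1.0 µM final, 30 min; incubation: 48 h induction, 1 h compound, 30 min dex at 37 °C; measured by: formaldehyde fixation, Hoechst nuclear stain, 10x automated fluorescence imaging; read-out: nuclear-to-cytoplasmic GR-EGFP distribution per well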
zVAD death inh – blocks zVAD induced death of L929 cells | viability rescue, % at 10 µM | 220,000 compounds, 0.38% hits | AID 1377 | L929 zVAD necroptosis rescue, ATP luminescence, 24 h; with zVAD 60 µM;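 active means activation, scaled between plate controls, above about 75%, limit read from the data; inactive means activation under that limit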;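 further: 0% = zVAD with DMSO and 100% = DMSO alone without zVAD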
Dynein confirm – dynein cargo transport inhibition, confirmation. calls only at 20 µM. shares compounds with Dynein transport. 1,000 compounds, 69% hits. 3617.4 GR-EGFP nuclear translocation imaging, dexamethasone-induced;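 active means inhibition of receptor movement into the nucleus at or above a set limit in both runs, with normal cell brightness and cell count; inconclusive means limit reached in only one run, brightness and count normal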;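 further: dexamethasone at 1 µM final in well for 30 min; nuclear minus cytoplasmic GR-EGFP mean intensity difference in channel 2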
* = called active by the depositor; i = inactive; ? = inconclusive; · = no result given; + = active, no number.

SMILES | B2AR ag | TNF necrop inh | Mdm2 ligase inh | Dynein transport | zVAD death inh | Dynein confirm
COc1ccc(N=C2S/C(=C\c3ccc(OCC(=O)O)cc3)C(=O)N2CCc2c[nH]c3ccccc23)cc1 | 16 | 2 | -23 | 1.2 | -3 | ·
CCN1CCN(c2ncnc3c2sc2nc(N4CCOCC4)c4c(c23)CCC4)CC1 | -1 | · | · | · | · | ·
O=C1C=C(c2ccc(Cl)c(C(F)(F)F)c2)C[C@@H](c2ccc(F)cc2)C1 | -2 | · | · | · | · | ·
COC(CN(C(=O)CCl)C(C(=O)NC1CCCCC1)c1ccc(Cl)cc1)OC (stereo unspecified) | 1 | -1 | -5 | -4.1* | 3 | +
COc1ccc(CNC(=O)Cn2nnc3ccccc3c2=O)cc1 | -16 | 2 | -5 | -5.3* | -1 | i
O=C(/C=C/c1ccccc1Cl)c1cccnc1 | 3 | -15 | -6 | -4.2* | 1 | +
COc1ccc([N+](=O)[O-])c(S(=O)(=O)c2ccc(Cl)cc2)n1 | 41 | -30 | -14 | -4.9* | 11 | +
O=C(NNc1c2ccccc2nc2ccccc12)c1ccccc1Cl | -10 | · | · | · | · | ·
CC(=O)N1/C(=C/c2ccc(N(C)C)cc2)C(=O)c2ccccc21 | 45* | -7 | 4 | -5.8* | -2 | +
c1ccc(-c2ccc(-c3nccc4ccccc34)[nH]2)cc1 | · | -5 | -69 | -4.6 | 1 | i
O=[N+]([O-])c1ccc(N2CCN(c3ccc(Cl)nn3)CC2)cc1NC1CC1 | -3 | -1 | · | -8.4 | 0 | i
COc1ccc(NC(=O)C(Cl)=C(Cl)Cl)cn1 | 0 | 1 | 5 | -4.5* | -1 | +
CCCC(=O)N1CCC(Cc2ccccc2)CC1 | 0 | · | · | · | · | ·
O=C1c2ccccc2C(=O)N1OS(=O)(=O)c1ccc(F)cc1 | 0 | · | · | · | · | ·
O=C1OCCC/C1=C\c1ccc2c(c1)OCO2 | -1 | 1 | · | -0.48 | 1 | ·
CC(=O)n1cc(C(C[N+](=O)[O-])SCCN)c2ccccc21 (stereo unspecified) | 76* | -12 | -14 | -3.8* | 0 | i
Cc1sc(NC(=O)c2sc3nc4c(C)cccc4cc3c2N)c(C#N)c1C | -104 | -1 | -25 | -4.9 | 1 | +
O=[N+]([O-])c1cc(S(=O)(=O)N2CCCCCC2)ccc1F | 50* | -12 | -17 | -4.4* | 2 | +
CCn1nc(C)cc1C(=O)Sc1cccc(Br)c1 | -1 | -22 | -7 | -4* | 0 | +
Cn1ncc([N+](=O)[O-])c1C(=O)N1CCCCCC1 | 1 | · | · | · | · | ·
CCOc1cc(C=C(C(=O)OC)C(=O)OC)ccc1OCc1ccc([N+](=O)[O-])cc1 | 6 | -21 | -8 | -5.7* | 0 | +
CCCCN(CCCC)C(=O)c1cc(Cl)ccc1[N+](=O)[O-] | 4 | 0 | -4 | 0.3 | 1 | ·
CC(=O)Nc1ccc(SC[C@H](c2ccccc2)N2CCN(CCc3ccccc3)CCC2=O)cc1 | · | -1 | 13 | -4.7* | -1 | i
CCOc1ccccc1C(=O)NCC(=O)O | 0 | 0 | 1 | 0.8 | 0 | ·
CCCCS(=O)(=O)/C=C\C=C/S(=O)(=O)CCCC | 40 | -12 | 31* | -3.8 | 22 | +
CCOC(=O)C1C(=O)NC(SCC(=O)OC)=C(C#N)C1c1ccccc1OCC (stereo unspecified) | 8 | -1 | -14 | 2.4 | 0 | ·
CCOC(=O)c1cn(-c2c(Cl)cccc2Cl)c2cc(Cl)c([N+](=O)[O-])cc2c1=O | 14 | -2 | 6 | -4.4* | · | +

From PubChem BioAssay
